ChEMBL document CHEMBL1800018, “Discovery of a series of imidazo[4,5-b]pyridines with dual activity at angiotensin II type 1 receptor and peroxisome proliferator-activated receptor-γ” (J Med Chem, 2011)
The source made the active and inactive calls. No cut-off for these calls is given here.

Legend:
[1] = target: T1, Type-1 angiotensin II receptor (Homo sapiens, UniProt P30556); experiment: Displacement of [125I]Tyr4-Sar1,Ile8-Angiotensin II from human Angiotensin 1 receptor after 60 mins by scintillation counting
T1 sequence (P30556 whole entry): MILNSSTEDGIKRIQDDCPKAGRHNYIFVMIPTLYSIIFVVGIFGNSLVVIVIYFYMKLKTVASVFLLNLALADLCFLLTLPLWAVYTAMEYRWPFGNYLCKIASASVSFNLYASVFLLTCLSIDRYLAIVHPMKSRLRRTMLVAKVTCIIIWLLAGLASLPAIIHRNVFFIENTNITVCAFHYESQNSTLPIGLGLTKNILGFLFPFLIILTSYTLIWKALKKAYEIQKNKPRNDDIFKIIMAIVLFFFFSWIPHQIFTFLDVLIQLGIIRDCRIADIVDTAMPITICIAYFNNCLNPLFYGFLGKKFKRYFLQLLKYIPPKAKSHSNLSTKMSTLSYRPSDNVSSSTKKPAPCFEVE

[2] = target: T2, Peroxisome proliferator-activated receptor gamma (Homo sapiens, UniProt P37231); experiment: Partial agonist activity at human PPARgamma-LBD/Gal4 DNA binding domain by transactivation assay
T2 sequence (P37231 whole entry): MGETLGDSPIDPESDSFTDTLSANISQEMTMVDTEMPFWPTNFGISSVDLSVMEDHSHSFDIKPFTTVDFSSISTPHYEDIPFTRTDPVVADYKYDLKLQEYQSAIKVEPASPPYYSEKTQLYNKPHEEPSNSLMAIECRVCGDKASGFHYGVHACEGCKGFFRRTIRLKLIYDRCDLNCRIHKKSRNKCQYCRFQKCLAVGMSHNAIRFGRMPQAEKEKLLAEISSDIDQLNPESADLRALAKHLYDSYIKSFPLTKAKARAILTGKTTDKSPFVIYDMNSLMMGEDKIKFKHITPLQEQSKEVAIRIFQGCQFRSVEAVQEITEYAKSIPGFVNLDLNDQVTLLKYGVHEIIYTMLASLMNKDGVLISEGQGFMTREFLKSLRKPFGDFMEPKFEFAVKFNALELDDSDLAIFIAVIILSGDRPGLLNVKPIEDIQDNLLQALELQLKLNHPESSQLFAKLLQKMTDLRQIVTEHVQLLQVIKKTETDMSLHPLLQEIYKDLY

Rattus norvegicus [3] = experiment: Antidiabetic activity in ZDF rat assessed as body weight gain at 3 mg/kg, po QD for 40 days measured on day 6 (reference value: 133+/-9 g); type: functional, organism-based; parameters: dose 3 mg/kg
Rattus norvegicus [4] = experiment: Antidiabetic activity in ZDF rat assessed as body weight gain at 3 mg/kg, po QD for 40 days (reference value: 133+/-9 g); type: functional
Procedure, shortened: (§1)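 Male ZDF rats, starting at about 6 weeks old, were dosed orally once daily for 40 days in 1.5% CMC/0.2% Tween 20 suspension, n = 8/group. Body weight was followed over the study. Gain was calculated per animal from day 0 to day 40 and compared with vehicle and pioglitazone (3 mg/kg) groups. Data are mean ± SEM.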

Rattus norvegicus [5] = experiment: Antidiabetic activity in ZDF rat assessed as adiponectin level at 3 mg/kg, po QD for 40 days (reference value: 11.9+/-1.5 ug/ml); type: functional
Rattus norvegicus [6] = experiment: Antidiabetic activity in ZDF rat assessed as blood glucose level at 3 mg/kg, po QD for 40 days (reference value: 771+/-60 mg/dL); type: functional
Rattus norvegicus [7] = experiment: Antidiabetic activity in ZDF rat assessed as triglyceride level at 3 mg/kg, po QD for 40 days (reference value: 618+/-52 mg/dL); type: functional
Rattus norvegicus [8] = experiment: Antidiabetic activity in ZDF rat assessed as adiponectin level at 100 mg/kg, po QD for 40 days (reference value: 11.9+/-1.5 ug/ml); type: functional
Rattus norvegicus [9] = experiment: Antidiabetic activity in ZDF rat assessed as body weight gain at 100 mg/kg, po QD for 40 days measured on day 32 (reference value: 133+/-9 g); type: functional, organism-based; parameters: dose 100 mg/kg
Rattus norvegicus [10] = experiment: Antidiabetic activity in ZDF rat assessed as triglyceride level at 100 mg/kg, po QD for 40 days (reference value: 618+/-52 mg/dL); type: functional
Rattus norvegicus [11] = experiment: Antidiabetic activity in ZDF rat assessed as blood glucose level at 100 mg/kg, po QD for 40 days (reference value: 771+/-60 mg/dL); type: functional
Rattus norvegicus [12] = experiment: Antidiabetic activity in ZDF rat assessed as body weight gain at 100 mg/kg, po QD for 40 days (reference value: 133+/-9 g); type: functional; procedure, shortened: as §1

CCc1nc2c(C)cc(C)nc2n1[C@@H]1CCc2cc(-c3ccccc3-c3nnn[nH]3)ccc21
IC50 [1]: 661 nM | EC50 [2]: 2620 nM

Cc1cc(C)c2nc(C(C)C)n([C@H]3CCc4cc(-c5ccccc5-c5nnn[nH]5)ccc43)c2n1
IC50 [1]: 10.2 nM | EC50 [2]: 295 nM

CCc1nc2c(C)cc(Cc3ccccc3)nc2n1[C@H]1CCc2cc(-c3ccccc3-c3nnn[nH]3)ccc21
IC50 [1]: 5.2 nM

CCCCc1nc2c(C)cc(C)nc2n1C1CCc2cc(-c3ccccc3-c3nn[nH]n3)ccc21 (racemic)
IC50 [1]: 238 nM | EC50 [2]: 2200 nM

CCc1ccc(CCOc2ccc(CC3SC(=O)NC3=O)cc2)nc1 (stereo unspecified) [PIOGLITAZONE]
Activity (Rattus norvegicus [3]): Active | Activity (Rattus norvegicus [4]): 269 g | Activity (Rattus norvegicus [5]): 30.5 µg/mL | Activity (Rattus norvegicus [6]): 118 mg/dL | Activity (Rattus norvegicus [7]): 316 mg/dL

CCc1nc2c(CC(C)C)cc(C)nc2n1[C@H]1CCc2cc(-c3ccccc3-c3nnn[nH]3)ccc21
IC50 [1]: 748 nM | EC50 [2]: 165 nM

CCc1nc2c(C)cc(C)nc2n1C1CCc2cc(-c3ccccc3-c3nn[nH]n3)ccc21 (racemic)
IC50 [1]: 96 nM | EC50 [2]: 574 nM

CCc1nc2c(C)cc(C)nc2n1Cc1ccc(-c2ccccc2-c2nnn[nH]2)cc1 [L-158809]
EC50 [2]: > 20000 nM

CCc1c(C)nc2c(nc(CC)n2[C@H]2CCc3cc(-c4ccccc4-c4nnn[nH]4)ccc32)c1C
IC50 [1]: 15.7 nM | EC50 [2]: 1340 nM

CCCc1nc2c(C)cc(-c3nc4ccccc4n3C)cc2n1Cc1ccc(-c2ccccc2C(=O)O)cc1
Activity (Rattus norvegicus [8]): 13.2 µg/mL | Activity (Rattus norvegicus [9]): Active | Activity (Rattus norvegicus [10]): 935 mg/dL | Activity (Rattus norvegicus [11]): 510 mg/dL | EC50 [2]: 1520 nM | Activity (Rattus norvegicus [12]): 157 g

Cc1cc(CC(C)C)nc2c1nc(C(C)C)n2[C@H]1CCc2cc(-c3ccccc3-c3nnn[nH]3)ccc21
IC50 [1]: 3.5 nM | EC50 [2]: 89 nM

CCc1nc2c(C)cc(C)nc2n1[C@H]1CCc2cc(-c3ccccc3-c3nnn[nH]3)ccc21
IC50 [1]: 7.6 nM | EC50 [2]: 591 nM

CCc1cc(C)c2nc(C(C)C)n([C@H]3CCc4cc(-c5ccccc5-c5nnn[nH]5)ccc43)c2n1
IC50 [1]: 16.9 nM | EC50 [2]: 264 nM

CCc1nc2c(C)cc(CC(C)C)nc2n1[C@H]1CCc2cc(-c3ccccc3C(=O)O)ccc21
IC50 [1]: 10.5 nM | EC50 [2]: 175 nM

CCc1nc2c(C)c(C)c(C)nc2n1[C@H]1CCc2cc(-c3ccccc3-c3nnn[nH]3)ccc21
IC50 [1]: 202 nM | EC50 [2]: 1820 nM

CCc1cc(C)c2nc(CC)n([C@H]3CCc4cc(-c5ccccc5-c5nnn[nH]5)ccc43)c2n1
IC50 [1]: 6.8 nM | EC50 [2]: 494 nM

Cc1cc(C)c2nc(C3CC3)n([C@H]3CCc4cc(-c5ccccc5-c5nnn[nH]5)ccc43)c2n1
IC50 [1]: 8.2 nM | EC50 [2]: 762 nM

CCCc1nc2c(C)cc(C)nc2n1[C@H]1CCc2cc(-c3ccccc3-c3nnn[nH]3)ccc21
IC50 [1]: 13.3 nM | EC50 [2]: 1320 nM
